PubChem BioAssay AID652139 (Broad Institute, 2013)
Records with an inconclusive call do not appear. Calls of active or inactive are those of the source. No rule for the calls is given here.

What was measured:
Test in all cases: cell viability loss in multiple lines – CellTiter-Glo ATP luminescence, multiple timepoints, mechanism study for HRAS target identification project, profiling panel (AID 652139)
Conditions in all cases: Cancer/normal cell panel viability
C2C12 = tested on: C2C12
Summary of the method: (§1)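 Material: Human tumour lines plus mouse C2C12 and HUVEC | Input: 1,500 cells/well | Times: Overnight preculture, multiple exposures incl. 24, 48 h, all 37 °C | Technique: CellTiter-Glo luminescence measuring cellular ATP | Format: Separate assay plate for each exposure timepoint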

CCRF-CEM = tested on: CCRF-CEM
Summary of the method: as §1

HT-29 = tested on: HT-29
Summary of the method: as §1

HUVEC = tested on: HUVEC
Summary of the method: as §1

HeLA = tested on: HeLA
Summary of the method: as §1

LOX-IMVI = tested on: LOX-IMVI
Summary of the method: as §1

SNB-19 = tested on: SNB-19
Summary of the method: as §1

SNB-75 = tested on: SNB-75
Summary of the method: as §1

SR = tested on: SR
Summary of the method: as §1

U-251 = tested on: U-251
Summary of the method: as §1

SMILES	AC50 (C2C12)	AC50 (CCRF-CEM)	AC50 (HT-29)	AC50 (HUVEC)	AC50 (HeLA)	AC50 (LOX-IMVI)	AC50 (SNB-19)	AC50 (SNB-75)	AC50 (SR)	AC50 (U-251)	outcome (C2C12)	outcome (CCRF-CEM)	outcome (HT-29)	outcome (HUVEC)	outcome (HeLA)	outcome (LOX-IMVI)	outcome (SNB-19)	outcome (SNB-75)	outcome (SR)	outcome (U-251)
COc1ccc(N(C(=O)CCl)C(C(=O)NCCc2ccccc2)c2cccs2)cc1Cl (centres undefined)	842 nM	119 nM	162 nM	8940 nM	547 nM	40.5 nM	1170 nM	286 nM	61.8 nM	896 nM										
Cc1onc(C(=O)N2CCN(C(c3ccncc3)c3ccncc3)CC2)c1[N+](=O)[O-]											inactive	inactive	inactive	inactive	inactive	inactive	inactive	inactive	inactive	inactive
Cc1onc(C(=O)N2CCN(C(c3ccc(Cl)cc3)c3ccc(Cl)cc3)CC2)c1[N+](=O)[O-]		207 nM	963 nM			103 nM		687 nM	142 nM	> 70000 nM (inactive)				inactive						
COC(=O)c1ccc([C@@H]2c3[nH]c4ccccc4c3C[C@@H](C(=O)OC)N2C(=O)CCl)cc1	101 nM	82.8 nM	177 nM		573 nM	31 nM		355 nM	32.9 nM	1060 nM										
CC(C)(C)OC(=O)NCCOCCOCCOc1ccc(N(C(=O)CCl)C(C(=O)NCCc2ccccc2)c2cccs2)cc1Cl (centres undefined)	442 nM	140 nM	457 nM	13700 nM	650 nM	83.4 nM	1720 nM	686 nM	95.1 nM	1350 nM										
C#CCCCC(=O)NCCOCCOCCOc1ccc(N(C(=O)CCl)C(C(=O)NCCc2ccccc2)c2cccs2)cc1Cl (centres undefined)	5420 nM	1340 nM	2860 nM		4490 nM	421 nM	4450 nM	3560 nM	885 nM	6810 nM										
CCC(=O)N(c1ccc(OC)c(Cl)c1)C(C(=O)NCCc1ccccc1)c1cccs1 (centres undefined)			> 70000 nM (inactive)		> 70000 nM (inactive)											inactive	inactive			inactive
